# In ChEMBL document CHEMBL1157800, “Hasubanan alkaloids with delta-opioid binding affinity from the aerial parts of Stephania japonica” (J Nat Prod, 2010):
# How the values were obtained:
# Format in all cases: cell membranes
# [1] = biological target: Kappa-type opioid receptor (Homo sapiens) (UniProt P41145); test: Displacement of [3H]naloxone from kappa opioid receptor expressed in HEK293 cell membrane at 10 uM
# [2] = biological target: Delta-type opioid receptor (Homo sapiens, UniProt P41143); test: Displacement of [3H]deltorphin-2 from human delta opioid receptor expressed in HEK293 cell membrane
# [3] = biological target: Mu-type opioid receptor (Homo sapiens) (UniProt P35372); test: Displacement of [3H]naloxone from mu opioid receptor expressed in CHO cell membrane at 10 uM
# How it was run: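 Filtration binding with recombinant human µ receptor CHO cell membranes (0.017 mg/mL) and [3H]-naloxone (0.66 nM). Buffer: 50 mM Tris, 10 mM MgCl2, 1 mM EDTA, pH 7.4. Incubated 90 min, including 60 min shaking, at ca. 23 °C. Harvested onto PEI-presoaked GF/B mats, oven-dried at 50 °C, then liquid scintillation counted.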
# Mu-type opioid receptor (Homo sapiens), sequence (P35372 whole entry): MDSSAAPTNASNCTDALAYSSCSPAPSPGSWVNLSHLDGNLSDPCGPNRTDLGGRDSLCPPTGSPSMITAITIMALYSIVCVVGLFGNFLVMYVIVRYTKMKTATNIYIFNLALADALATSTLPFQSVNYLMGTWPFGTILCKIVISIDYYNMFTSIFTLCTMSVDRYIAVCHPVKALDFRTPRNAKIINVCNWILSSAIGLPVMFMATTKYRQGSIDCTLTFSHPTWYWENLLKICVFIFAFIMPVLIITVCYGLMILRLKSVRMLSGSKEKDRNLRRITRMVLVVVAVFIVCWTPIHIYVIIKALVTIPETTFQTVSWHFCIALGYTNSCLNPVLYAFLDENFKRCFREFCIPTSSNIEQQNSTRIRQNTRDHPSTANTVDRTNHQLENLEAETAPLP
# Delta-type opioid receptor, sequence (P41143 whole entry): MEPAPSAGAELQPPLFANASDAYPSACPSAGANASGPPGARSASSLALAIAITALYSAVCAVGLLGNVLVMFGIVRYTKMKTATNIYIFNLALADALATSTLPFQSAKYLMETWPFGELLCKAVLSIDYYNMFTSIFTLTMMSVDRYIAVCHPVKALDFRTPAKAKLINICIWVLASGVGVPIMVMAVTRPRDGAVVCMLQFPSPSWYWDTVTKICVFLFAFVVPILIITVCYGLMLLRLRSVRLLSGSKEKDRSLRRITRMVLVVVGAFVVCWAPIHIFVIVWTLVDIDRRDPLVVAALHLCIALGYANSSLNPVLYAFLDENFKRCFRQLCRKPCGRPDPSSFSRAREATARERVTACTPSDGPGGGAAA
# Kappa-type opioid receptor (Homo sapiens), sequence (P41145 whole entry): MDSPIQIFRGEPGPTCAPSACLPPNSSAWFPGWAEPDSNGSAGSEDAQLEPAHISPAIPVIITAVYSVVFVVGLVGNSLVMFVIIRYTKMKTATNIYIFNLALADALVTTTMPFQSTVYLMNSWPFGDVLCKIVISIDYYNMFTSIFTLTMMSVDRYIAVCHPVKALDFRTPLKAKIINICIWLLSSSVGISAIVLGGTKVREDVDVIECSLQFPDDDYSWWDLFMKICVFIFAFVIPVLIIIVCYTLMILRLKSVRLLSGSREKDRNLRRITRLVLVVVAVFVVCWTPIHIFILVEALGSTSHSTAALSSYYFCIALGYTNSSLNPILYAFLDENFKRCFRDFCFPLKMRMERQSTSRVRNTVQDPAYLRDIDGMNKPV
Compound,inhibition [1] [%],IC50 [2] [µM],inhibition [3] [%]
COc1ccc2c(c1O)[C@@]13CCN(C)[C@@]14C[C@@H]2O[C@]4(OC)[C@@H](OC)[C@@H](O)C3,0,2.1,68
COC1=C2[C@@H]3Cc4ccc(OC)c(O)c4[C@]2(CCN3)C[C@H](O)[C@@H]1O [SINOCOCULINE],0,37,54
COC1=C(OC)[C@]23CCc4ccc(OC)c(O)c4[C@@]2(CC1=O)CC(=O)N3C,0,17,49
COc1ccc2c(c1O)[C@@]13CCN(C)[C@@]14C[C@@H]2O[C@]4(OC)[C@@H](O)[C@@H](OC(=O)/C=C/c1ccccc1)C3,0,2.5,54
COC1=CC[C@]23CCN(C)[C@@]24C[C@H](O[C@@]14O)c1ccc(OC)c(O)c13 [PROSTEPHABYSSINE],0,5.5,67
COc1ccc(/C=C/C(=O)O[C@H]2C[C@]34CCN(C)[C@@]35C[C@H](O[C@]5(OC)[C@H]2OC)c2ccc(OC)c(O)c24)cc1O,0,11.3,56
COC1=C(OC)[C@]23CCc4ccc(OC)c(O)c4[C@]2(CCN3C)CC1=O [AKNADININE],0,46,68
COc1ccc2c(c1O)[C@@]13CC(=O)N(C)[C@@]14C[C@@H]2O[C@]4(OC)[C@@H](OC)[C@@H](OC(=O)/C=C/c1ccccc1)C3,0,5.1,74
COc1ccc2c(c1O)[C@@]13CCN(C)[C@@]14C[C@@H]2O[C@]4(O)[C@@H](OC)[C@@H](O)C3 [LONGANINE],0,0.7,68
